Activity calls are given as the source filed them. The rule behind the calls is not given here.
Key:
[1] = Toxicity in mouse assessed as changes in skin at 100 mg/kg, po measured after 45 mins; format: organism-based; conditions: in vivo, 0.75 h
Summary of the method: (§1)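 Acute oral toxicity per OECD 423. Mice were fasted 4 h, given a single 100 mg/kg oral dose, and observed for 45 min for signs of acute toxicity, compared with untreated controls.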

[2] = Toxicity in mouse assessed as death at 100 mg/kg, po measured after 45 mins; format: organism-based; conditions: in vivo, 0.75 h; summary of the method: as §1
[3] = Selectivity index, ratio of CC50 for human HEK293 cells to IC50 of chloroquine resistant Plasmodium falciparum INDO infected in human erythrocytes; format: toxicity, cell-based; conditions: read-out: Ratio CC50/IC50
Summary of the method: (§2)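 Selectivity index = CC50 / PfINDO IC50. CC50 came from MTT assays: 10^4 HEK293 or HUH7 cells per well, seeded overnight and exposed to 0–100 μM for 24 h, then MTT for 4 h at 37 °C with formazan dissolved in DMSO and read at A570. Controls were 0.8% DMSO (full growth) and 10% DMSO (zero growth).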

[4] = Toxicity in mouse assessed as drowsiness at 100 mg/kg, po measured after 45 mins; format: organism-based; conditions: in vivo, 0.75 h; summary of the method: as §1
[5] = Resistance index, ratio of IC50 of chloroquine resistant Plasmodium falciparum INDO to chloroquine sensitive Plasmodium falciparum 3D7; format: functional
Summary of the method: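 Resistance index = IC50 against PfINDO / IC50 against Pf3D7. Both IC50s came from 72 h SYBR Green I assays.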

Plasmodium falciparum [6] = assay: Antimalarial activity against chloroquine resistant trophozoites-stage Plasmodium falciparum INDO infected in human erythrocytes assessed as inhibition of parasite growth incubated for 12 hrs; format: functional, organism-based; conditions: Erythrocyte
Summary of the method: (§3)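 PfINDO cultures were staged at 0–6 h (rings), 18–22 h (trophozoites), 30–34 h (early schizonts) and 40–44 h (late schizonts) post-invasion. Each was exposed to varying concentrations for 12 h, washed free of compound by centrifugation, and grown 48 h in drug-free medium. IC50 came from growth curves, with untreated culture as 100% and chloroquine-treated culture as 0% growth.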

[7] = Toxicity in mouse assessed as effect on urination at 100 mg/kg, po measured after 45 mins; format: organism-based; conditions: in vivo, 0.75 h; summary of the method: as §1
[8] = Toxicity in mouse assessed as diarrhea at 100 mg/kg, po measured after 45 mins; format: organism-based; conditions: in vivo, 0.75 h; summary of the method: as §1
[9] = Selectivity index, ratio of CC50 for human Huh-7 cells to IC50 for antiplasmodial activity against chloroquine resistant Plasmodium falciparum INDO infected in human erythrocytes; format: toxicity, cell-based; conditions: read-out: Ratio CC50/IC50; summary of the method: as §2
[10] = Toxicity in mouse assessed as effect on rate of respiration at 100 mg/kg, po measured after 45 mins; format: organism-based; conditions: in vivo, 0.75 h; summary of the method: as §1
[11] = Toxicity in mouse assessed as coma at 100 mg/kg, po measured after 45 mins; format: organism-based; conditions: in vivo, 0.75 h; summary of the method: as §1
Plasmodium falciparum [12] = assay: Antimalarial activity against chloroquine resistant early schizont Plasmodium falciparum INDO infected in human erythrocytes assessed as inhibition of parasite growth incubated for 12 hrs; format: functional, organism-based; conditions: Erythrocyte; summary of the method: as §3
[13] = Binding affinity to Plasmodium falciparum GAP50 assessed as dissociation constant by SPR analysis
Summary of the method: (§4)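 GAP50 at 50 μg ml−1 in 10 mM acetate pH 4.5 was amine-coupled (EDC/NHS) onto a CM5 chip. Analytes at several concentrations in 5% DMSO/1× PBS; association 60 s, dissociation 120 s, flow 30 μl min−1. Regeneration with 10 mM glycine pH 3.0 for 30 s. Sensorgrams fitted to a 1:1 Langmuir model giving ka, kd and KD.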

Plasmodium falciparum [14] = assay: Antiplasmodial activity against chloroquine resistant Plasmodium falciparum INDO infected in human erythrocytes assessed as inhibition of parasite growth at 100 uM incubated for 72 hrs by SYBR green I staining based fluorescence plate reader analysis relative to control; format: functional; conditions: Erythrocyte
Summary of the method: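 Single-concentration screen at 100 μM against PfINDO, triplicate wells, 72 h. Final DMSO was 0.4%. Growth was read by SYBR Green I lysis (excitation 485, emission 530 nm) and expressed relative to untreated culture, taken as 100% growth.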

Plasmodium falciparum [15] = assay: Antiplasmodial activity against chloroquine resistant Plasmodium falciparum INDO trophozoites infected in human erythrocytes assessed as increase in reactive oxygen species level at 2 times IC50 concentration incubated for 8 hrs by H2DCFDA staining based fluorescence analysis; format: functional, organism-based; conditions: Erythrocyte
Summary of the method: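 PfINDO trophozoites (24–28 h post-invasion), 2% parasitemia, 2% haematocrit, were loaded with CM-H2DCFDA (5 μM, 30 min) and washed with PBS. They were then treated at 2× IC50 for 8 h, and DCF fluorescence was read at 530 nm. Controls were 100 μM H2O2 (positive) and 0.4% DMSO (negative). Triplicate biological samples.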

[16] = Toxicity in mouse assessed as change in body weight at 100 mg/kg, po measured after 45 mins; format: organism-based; conditions: in vivo, 0.75 h; summary of the method: as §1
[17] = Toxicity in mouse assessed as sedation at 100 mg/kg, po measured after 45 mins; format: organism-based; conditions: in vivo, 0.75 h; summary of the method: as §1
[18] = Cytotoxicity against human Huh-7 cells assessed as reduction in cell viability incubated for 24 hrs by MTT assay; format: toxicity, cell-based
Plasmodium falciparum [19] = assay: Additive antiplasmodial activity against multidrug-resistant Plasmodium falciparum Cam3.1R539T infected in human erythrocytes at 8 times IC50 concentration incubated for 72 hrs in presence of artemisinin by SYBR green I staining based fluorescence assay; format: functional, organism-based; conditions: Erythrocyte
Summary of the method: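 P. falciparum Cam3.1R539T in O+ human erythrocytes, 1% parasitemia, 2% haematocrit. 8× IC50 stocks of test compound and standard drug were mixed at molar ratios 4:1, 3:2, 2:3 and 1:4, then serially diluted two-fold. Plates were incubated 72 h at 37 °C and read by SYBR Green I lysis. Controls were 0.4% DMSO (100% growth) and 4 μM chloroquine (0% growth). ΣFIC = FICA + FICB; <1 synergistic, 1.0–2.0 additive, >2.0 antagonistic.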

Plasmodium falciparum [20] = assay: Antiplasmodial activity against chloroquine sensitive Plasmodium falciparum 3D7 infected in human erythrocytes assessed as inhibition of parasite growth at 100 uM incubated for 72 hrs by SYBR green I staining based fluorescence plate reader analysis relative to control; format: functional; conditions: 3D7, Erythrocyte
Summary of the method: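 Pf3D7 grown in O+ human erythrocytes at 4% haematocrit, Albumax (0.05%)-RPMI, 37 °C, 5% O2/5% CO2/90% N2, sorbitol-synchronised at ring stage. Single-point screen at 100 μM, final DMSO 0.4%, triplicate wells, 72 h. Read-out by SYBR Green I lysis buffer (Tris pH 7.5, EDTA, saponin, Triton X-100), 1 h dark at 37 °C, ex 485/em 530 nm. Growth expressed relative to untreated culture.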

[21] = Binding affinity to Plasmodium falciparum GAP50 assessed as equilibrium dissociation constant by SPR analysis; summary of the method: as §4
[22] = Cytotoxicity against human HEK293 cells assessed as reduction in cell viability incubated for 24 hrs by MTT assay; format: toxicity, cell-based
[23] = Toxicity in mouse assessed as lacrimation at 100 mg/kg, po measured after 45 mins; format: organism-based; conditions: in vivo, 0.75 h; summary of the method: as §1

Row | Compound | Activity [1] | Activity [2] | selectivity ratio [3] | Activity [4] | Ratio IC50 [5] | IC50 (Plasmodium falciparum [6]) [µM] | Activity [7] | Activity [8] | selectivity ratio [9] | Activity [10] | Activity [11] | IC50 (Plasmodium falciparum [12]) [µM] | Kd [13] [s⁻¹] | inhibition at 100 µM (Plasmodium falciparum [14]) [%] | Activity (Plasmodium falciparum [15]) | Activity [16] | Activity [17] | CC50 at 24 h [18] [µM] | Activity (Plasmodium falciparum [19]) | inhibition at 100 µM (Plasmodium falciparum [20]) [%] | further results
1 | Clc1ccc2c(N3CCN(CCCn4nnc(-c5ccc(Br)cc5)n4)CC3)ccnc2c1 | Non-Toxic | Non-Toxic | 178 | Non-Toxic | 1.21 | 2.16 | Non-Toxic | Non-Toxic | 128 | Non-Toxic | Non-Toxic | 2.81 | 0.191 | > 50 | Active | Non-Toxic | Non-Toxic | 288 | Active | > 50 | Kd [21]: < 100 µM; CC50 at 24 h [22]: 400 µM; Activity [23]: Non-Toxic
2 | O=C(Cn1nnc(-c2cccc([N+](=O)[O-])c2)n1)N1CCN(c2ccnc3cc(Cl)ccc23)CC1 | Non-Toxic | Non-Toxic | 223 | Non-Toxic | 0.8 | 2.72 | Non-Toxic | Non-Toxic | 223 | Non-Toxic | Non-Toxic | 2.15 | 0.006 | > 50 | Active | Non-Toxic | Non-Toxic | 400 | Active | > 50 | Kd [21]: < 100 µM; CC50 at 24 h [22]: > 400 µM; Activity [23]: Non-Toxic

— ChEMBL document CHEMBL5335820, “Novel quinolinepiperazinyl-aryltetrazoles targeting the blood stage of Plasmodium falciparum” (RSC Med Chem, 2024)
